The text below walks through data of ChEMBL document CHEMBL4229322, “Antibacterial Paramagnetic Quinones from Actinoallomurus” (2017).

Converted amounts (≈) assume the structure as drawn. The source made the active and inactive calls. The rule behind the calls is not given here.

What all share (assay type): functional
For test [1], the system named is Mycolicibacterium smegmatis. Kind of test: Antimicrobial activity against Mycobacterium smegmatis str. MC2 155 by broth microdilution method.
Test [2] deals with Escherichia coli. Kind of test: Antimicrobial activity against delta-tolC containing Escherichia coli L4242 by broth microdilution method.
The subject of test [3] is Escherichia coli. Put plainly: Antimicrobial activity against hyperpermeable Escherichia coli G1640 by broth microdilution method.
For test [4], the system named is Escherichia coli. Put plainly: Antimicrobial activity against Escherichia coli ATCC 25922 by broth microdilution method.
In a further test the test system is Moraxella catarrhalis. Kind of test: Antimicrobial activity against Moraxella catarrhalis L3292 by broth microdilution method.
The subject of the next test is Haemophilus influenzae. Put plainly: Antimicrobial activity against Haemophilus influenzae L3296 by broth microdilution method.
The next test has as its system Acinetobacter baumannii. Put plainly: Antimicrobial activity against Acinetobacter baumannii ATCC 13637 by broth microdilution method.
Test [5] has as its system Stenotrophomonas maltophilia. Kind of test: Antimicrobial activity against Stenotrophomonas maltophilia L3030 by broth microdilution method.
The test system of test [6] is Staphylococcus aureus. Put plainly: Antimicrobial activity against methicillin-sensitive Staphylococcus aureus ATCC 6538P by broth microdilution method.
Test [7] has as its system Staphylococcus aureus. Put plainly: Antimicrobial activity against methicillin-resistant Staphylococcus aureus L1400 by broth microdilution method. In outline: (§1)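 CLSI broth microdilution in Müller Hinton broth containing 20 mg/L CaCl2 and 10 mg/L MgCl2. Clinical isolates inoculated at 5 × 10^5 cfu/mL and incubated at 37 °C for 20−24 h. MIC read as the lowest inhibiting concentration.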

In test [8] the test system is Staphylococcus aureus. Kind of test: Antimicrobial activity against glycopeptide-intermediate resistant Staphylococcus aureus L3797 by broth microdilution method. In outline:
as §1

Test [9] deals with Staphylococcus aureus. Kind of test: Antimicrobial activity against glycopeptide-intermediate resistant Staphylococcus aureus L3798 by broth microdilution method. In outline:
as §1

Test [10] has as its system Staphylococcus haemolyticus. Kind of test: Antimicrobial activity against methicillin-sensitive Staphylococcus haemolyticus L1729 by broth microdilution method.
Test [11] has as its system Staphylococcus haemolyticus. Put plainly: Antimicrobial activity against methicillin-resistant Staphylococcus haemolyticus L1730 by broth microdilution method. In outline:
as §1

Test [12] relates to Streptococcus pyogenes. Kind of test: Antimicrobial activity against Streptococcus pyogenes L49 by broth microdilution method.
Test [13] concerns Streptococcus pyogenes. Put plainly: Antimicrobial activity against Streptococcus pyogenes ATCC BAA 1407 by broth microdilution method.
The subject of test [14] is Streptococcus pyogenes. Put plainly: Antimicrobial activity against Streptococcus pyogenes ATCC BAA 1402 by broth microdilution method.
The subject of test [15] is Enterococcus faecium. Put plainly: Antimicrobial activity against VanS expressing Enterococcus faecium L568 by broth microdilution method.
In test [16] the test system is Enterococcus faecium. Put plainly: Antimicrobial activity against VanA expressing Enterococcus faecium L569 by broth microdilution method.
Another test concerns Pseudomonas aeruginosa. Kind of test: Antimicrobial activity against Pseudomonas aeruginosa ATCC 27853 by broth microdilution method.
The test system of test [17] is Lactobacillus delbrueckii. Kind of test: Antimicrobial activity against Lactobacillus delbrueckii ATCC 4797 by broth microdilution method.
Another test has as its system Bacteroides fragilis. Kind of test: Antimicrobial activity against Bacteroides fragilis ATCC 25285 by broth microdilution method.
The next test concerns Cutibacterium acnes. Put plainly: Antimicrobial activity against Propionibacterium acnes ATCC 25476 by broth microdilution method.
In the next test the test system is Clostridioides difficile. Kind of test: Antimicrobial activity against Clostridium difficile L4013 by broth microdilution method.

Take GENTAMICIN: the MIC in test [1] came out at 16 µg/mL; in the test with Escherichia coli [2], 0.25 µg/mL; in the test with Escherichia coli [3] it was 0.25 µg/mL; against Escherichia coli [4], 0.25 µg/mL; against Moraxella catarrhalis, 0.25 µg/mL; in the test with Haemophilus influenzae it was 128 µg/mL. Further, the MIC against Acinetobacter baumannii came to 0.125 µg/mL; in test [5], 64 µg/mL.
As to `COc1cc2c(=O)c3cc4c(=O)c(OC)cc(=O)c4c(O)c3c(=O)c2c2c1C(=O)OC2`, the MIC entry (in the test with Staphylococcus aureus [6]; with Staphylococcus aureus [7]; in the test with Staphylococcus aureus [8]; in the test with Staphylococcus aureus [9]; in test [10]; in test [11]) was “Active” throughout. Further, the MIC entry (in the test with Streptococcus pyogenes [12]; in the test with Streptococcus pyogenes [13]; in the test on Streptococcus pyogenes [14]; in the test on Enterococcus faecium [15]; in the test with Enterococcus faecium [16]; in test [1]) was “Active” each time. In addition, the MIC result in the test with Escherichia coli [2], in the test with Escherichia coli [3], in the test with Escherichia coli [4], in the test on Moraxella catarrhalis, with Haemophilus influenzae and with Pseudomonas aeruginosa was “Active” in each case. The MIC entry (with Acinetobacter baumannii; in test [5]; in [17]; in the test with Bacteroides fragilis; with Cutibacterium acnes; in the test on Clostridioides difficile) was “Active” each time.
Consider `O=C1OCc2c1c(O)cc1c(=O)c3cc4c(=O)c(O)cc(=O)c4c(O)c3c(=O)c21`, for which the MIC (against Staphylococcus aureus [6]; against Staphylococcus aureus [7]; in the test with Staphylococcus aureus [8]; in the test with Staphylococcus aureus [9]; in [10]; in [11]) was above 16 µg/mL in each case. In addition, the MIC is 16 µg/mL (≈ 40.8 µM) in the test with Streptococcus pyogenes [12]; 8 µg/mL (≈ 20.4 µM) in the test on Streptococcus pyogenes [13]; 8 µg/mL (≈ 20.4 µM) in the test with Streptococcus pyogenes [14]; above 16 µg/mL in the test with Enterococcus faecium [15]; above 16 µg/mL in the test with Enterococcus faecium [16]; above 16 µg/mL in test [1]. Also, the MIC in the test with Escherichia coli [2], with Escherichia coli [3], against Escherichia coli [4], against Moraxella catarrhalis, in the test with Haemophilus influenzae and in the test on Pseudomonas aeruginosa was above 16 µg/mL in each case. Further, the MIC was above 16 µg/mL against Acinetobacter baumannii; above 16 µg/mL in [5]; above 16 µg/mL in test [17]; above 16 µg/mL with Bacteroides fragilis; above 16 µg/mL against Cutibacterium acnes; above 64 µg/mL with Clostridioides difficile.
On to `CNc1cc(=O)c2c(O)c3c(=O)c4c5c(c(OC)cc4c(=O)c3cc2c1=O)C(=O)OC5`, for which the MIC result (in the test with Staphylococcus aureus [6]; in the test with Staphylococcus aureus [7]; in the test with Staphylococcus aureus [8]; with Staphylococcus aureus [9]; in [10]; in [11]) was “Active” throughout. The MIC entry (with Streptococcus pyogenes [12]; with Streptococcus pyogenes [13]; in the test on Streptococcus pyogenes [14]; with Enterococcus faecium [15]; with Enterococcus faecium [16]; in [1]) was “Active” each time. The MIC entry in the test on Escherichia coli [2], in the test with Escherichia coli [3], in the test on Escherichia coli [4], in the test on Moraxella catarrhalis, with Haemophilus influenzae and with Pseudomonas aeruginosa was “Active” each time. Further, the MIC result (in the test on Acinetobacter baumannii; in test [5]; in [17]; in the test with Bacteroides fragilis; in the test on Cutibacterium acnes; in the test on Clostridioides difficile) was “Active” throughout.
Take `CN[C@H](CC(C)C)C(=O)N[C@H]1C(=O)N[C@@H](CC(N)=O)C(=O)N[C@H]2C(=O)N[C@H]3C(=O)N[C@H](C(=O)N[C@H](C(=O)O)c4cc(O)cc(O)c4-c4cc3ccc4O)[C@H](O)c3ccc(c(Cl)c3)Oc3cc2cc(c3O[C@@H]2O[C@H](CO)[C@@H](O)[C@H](O)[C@H]2O[C@H]2C[C@](C)(N)[C@H](O)[C@H](C)O2)Oc2ccc(cc2Cl)[C@H]1O` [VANCOMYCIN]: the MIC was 8 µg/mL (≈ 5.52 µM) against Staphylococcus aureus [8]; 8 µg/mL (≈ 5.52 µM) in the test on Staphylococcus aureus [9]; 2 µg/mL (≈ 1.38 µM) in [10]; 128 µg/mL (≈ 88.3 µM) in test [11]; above 128 µg/mL against Enterococcus faecium [16]; above 128 µg/mL in [1]. The MIC is above 128 µg/mL against Escherichia coli [2]; above 128 µg/mL against Escherichia coli [3]; above 128 µg/mL with Escherichia coli [4]; 32 µg/mL (≈ 22.1 µM) in the test on Moraxella catarrhalis; above 128 µg/mL against Haemophilus influenzae; 2 µg/mL (≈ 1.38 µM) in the test with Pseudomonas aeruginosa. Moreover, the MIC in the test on Acinetobacter baumannii is 128 µg/mL (≈ 88.3 µM); in [5], 128 µg/mL (≈ 88.3 µM); in [17] it was above 128 µg/mL; against Bacteroides fragilis, 16 µg/mL (≈ 11 µM); in the test on Cutibacterium acnes, 0.25 µg/mL (≈ 0.173 µM); against Clostridioides difficile it was 0.5 µg/mL (≈ 0.345 µM).
